Measured values as given in ChEMBL document CHEMBL5252537, “Usnic Acid Benzylidene Analogues as Potent Mechanistic Target of Rapamycin Inhibitors for the Control of Breast Malignancies” (J Nat Prod, 2017).
Active and inactive are the calls of the source. The calls are words filed in the database; no cut-off is given here.

Columns and labels:
[1] = target: Serine/threonine-protein kinase mTOR (Homo sapiens) (UniProt P42345); assay: Inhibition of mTOR in human MDA-MB-231 cells assessed as reduction in p-S6K level at 15 to 25 uM by Western blot analysis; format: cell-based; settings: dose 15-25 µM
Procedure, shortened: (§1)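 Cells seeded at 5 × 10^5 per 100 mm dish and allowed to attach overnight. Treated with compound or DMSO for 72 h (HGF 100 ng/mL added for MDA-MB-231). Lysed in RIPA buffer with protease inhibitors. 30 μg protein run on SDS-PAGE, transferred to PVDF, blocked in 5% BSA/TBST. Primary antibodies overnight at 4 °C, HRP secondary antibodies, chemiluminescent detection.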

[2] = target: Serine/threonine-protein kinase mTOR (Homo sapiens) (UniProt P42345); assay: Inhibition of mTOR in human MDA-MB-231 cells assessed as reduction in phosphorylated 4E-BP1 level at 15 to 25 uM by Western blot analysis; format: cell-based; settings: dose 15-25 µM; procedure, shortened: as §1
MDA-MB-231 [3] = assay: Anti-invasive activity in human MDA-MB-231 cells after 24 hrs […]; format: functional, cell-based; settings: MDA-MB-231, 24 h
[4] = target: Serine/threonine-protein kinase mTOR (Homo sapiens) (UniProt P42345); assay: Inhibition of mTOR in human […] cells assessed as reduction in p-S6K level at 15 to 25 uM by Western blot analysis; format: cell-based; settings: MCF7, dose 15-25 µM; procedure, shortened: as §1
MDA-MB-231 [5] = assay: Antiproliferative activity against human MDA-MB-231 cells incubated for 72 hrs by MTT assay; format: functional, cell-based; settings: MDA-MB-231, 72 h
Procedure, shortened: (§2)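 Cells seeded at 5 × 10^3/well and allowed to attach overnight, then washed with PBS. Compound diluted from 10 mM DMSO stock into medium (100 ng/mL HGF added for c-Met-expressing cells), in triplicate, 72 h at 37 °C. MTT added for 4 h, formazan dissolved in DMSO, absorbance read at 570 nm. Cell numbers taken from a standard curve; IC50 calculated.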

MDA-MB-231 [6] = assay: Antimigratory activity in human MDA-MB-231 cells assessed as inhibition of cell migration after 23 hrs by scratch wound healing assay; format: functional, cell-based
Procedure, shortened: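 Cells seeded at 1 × 10^5/well and grown to a confluent monolayer, then scratched with a 200 μL pipet tip. Held 5 h in serum-free medium, then given medium with HGF (100 ng/mL) plus compound or DMSO. Norstictic acid (15 μM) was the positive control. Wound width photographed at 0 h and followed up to 24 h; cells MeOH-fixed. Percent migration from wound thickness versus DMSO wells; IC50 calculated.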

MDA-MB-468 = assay: Antiproliferative activity against human MDA-MB-468 cells incubated for 72 hrs by MTT assay; format: functional, cell-based; settings: MDA-MB-468, 72 h; procedure, shortened: as §2
MCF7 [7] = assay: Induction of autophagy in human MCF7 cells assessed as increase in LC3 level by Western blotting analysis; format: functional, cell-based; settings: dose 15-25 µM; procedure, shortened: as §1
BT-474 = assay: Antiproliferative activity against human BT-474 cells incubated for 72 hrs by MTT assay; format: functional, cell-based; settings: BT-474, 72 h; procedure, shortened: as §2
[8] = target: Serine/threonine-protein kinase mTOR (Homo sapiens) (UniProt P42345); assay: Inhibition of mTOR in human […] cells assessed as reduction in phosphorylated 4E-BP1 level at 15 to 25 uM by Western blot analysis; format: cell-based; settings: MCF7, dose 15-25 µM; procedure, shortened: as §1
mTORC2 (Homo sapiens) [9] = target: T1, mTORC2 (Homo sapiens) (UniProt P42345+Q6R327+Q9BVC4+Q9BPZ7); assay: Inhibition of mTORC2 in human MDA-MB-231 cells assessed as reduction in Akt phosphorylation at Ser473 residue at 15 to 25 uM by Western blot analysis; format: cell-based; settings: dose 15-25 µM; procedure, shortened: as §1
MCF7 [10] = assay: Antiproliferative activity against human MCF7 cells incubated for 72 hrs by MTT assay; format: functional, cell-based; settings: MCF7, 72 h; procedure, shortened: as §2
MDA-MB-231 [11] = assay: Induction of autophagy in human MDA-MB-231 cells assessed as increase in LC3 level by Western blotting analysis; format: functional, cell-based; settings: dose 15-25 µM; procedure, shortened: as §1
MDA-MB-231 [12] = assay: Induction of autophagy in human MDA-MB-231 cells assessed as increase in beclin-1 level by Western blotting analysis; format: functional, cell-based; settings: dose 15-25 µM; procedure, shortened: as §1
SK-BR-3 = assay: Antiproliferative activity against human SK-BR-3 cells incubated for 72 hrs by MTT assay; format: functional, cell-based; settings: SK-BR-3, 72 h; procedure, shortened: as §2
mTORC2 (Homo sapiens) [13] = target: T1, mTORC2 (Homo sapiens); assay: Inhibition of mTORC2 in human MCF7 cells assessed as reduction in Akt phosphorylation at Ser473 residue at 15 to 25 uM by Western blot analysis; format: cell-based; settings: dose 15-25 µM; procedure, shortened: as §1
MCF7 [14] = assay: Induction of autophagy in human MCF7 cells assessed as increase in beclin-1 level by Western blotting analysis; format: functional, cell-based; settings: dose 15-25 µM; procedure, shortened: as §1
T47D = assay: Antiproliferative activity against human T47D cells incubated for 72 hrs by MTT assay; format: functional, cell-based; procedure, shortened: as §2

`CC(=O)C1=C(O)C=C2Oc3c(C(C)=O)c(O)c(C)c(O)c3[C@]2(C)C1=O` [(-)-USNIC ACID] was tested, and the inhibition [1] was “Active”, the inhibition [2] was “Active” and the IC50 (MDA-MB-231 [3]) was 14.2 µM. The inhibition [4] was “Active”, the IC50 (MDA-MB-231 [5]) was 13.1 µM and the Activity (MDA-MB-231 [6]) was “Dose-Dependent Effect”. For the same molecule, the IC50 (MDA-MB-231 [6]; MDA-MB-231, 23 h) was 13.7 µM, the IC50 (MDA-MB-468) was 13.7 µM and the Activity (MCF7 [7]) was “Dose-Dependent Effect”. The IC50 (BT-474) was 15.1 µM, the inhibition [8] was “Active” and the inhibition (mTORC2 (Homo sapiens) [9]) was “Active”. For the same molecule, the IC50 (MCF7 [10]) was 11.2 µM, the Activity (MDA-MB-231 [11]) was “Dose-Dependent Effect” and the Activity (MDA-MB-231 [12]) was “Dose-Dependent Effect”. For the same molecule, the IC50 (SK-BR-3) was 14.4 µM, the inhibition (mTORC2 (Homo sapiens) [13]) was “Active” and the Activity (MCF7 [14]) was “Dose-Dependent Effect”. It also gave an IC50 (T47D) of 15.9 µM.
